≈ marks a conversion by molar mass, not a printed value.
How the values were obtained:
[1] = test system: Escherichia coli; assay: Antimicrobial activity against Escherichia coli ATCC 8739 assessed as inhibition of microbial growth measured after 8 passes in presence of sublethal compound concentration concentrations; type: functional
[2] = test system: Escherichia coli; assay: Antimicrobial activity against Escherichia coli ATCC 8739 assessed as inhibition of microbial growth incubated for 24 hrs; type: functional; details: ATCC 8739, 24 h
Summary of the method: (§1)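 Broth microdilution. Strains grown overnight on TSA at 37°C, suspended to 10⁸ CFU/mL in Tryptone-Sel, then diluted to 10⁶ CFU/mL in double-strength Mueller-Hinton broth. Two-fold serial dilutions in sterile water (pH 7.4–7.7) mixed 1:1 with inoculum. Incubation 24 h at 37°C. MIC is the lowest concentration inhibiting growth. Duplicate wells, three independent experiments.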

[3] = test system: Staphylococcus aureus; assay: Antimicrobial activity against Staphylococcus aureus ATCC 6538 assessed as inhibition of microbial growth incubated for 24 hrs; type: functional; details: ATCC 6538, 24 h; summary of the method: as §1
[4] = test system: Enterococcus faecalis; assay: Microbicidal activity against Enterococcus faecalis ATCC 29121 assessed as inhibition of colony growth incubated for 24 hrs followed by replating and further incubated for 24 hrs; type: functional; details: ATCC 29121, 24 h
[5] = test system: Pseudomonas aeruginosa; assay: Microbicidal activity against Pseudomonas aeruginosa ATCC 9027 assessed as inhibition of colony growth incubated for 24 hrs followed by replating and further incubated for 24 hrs; type: functional; details: ATCC 9027, 24 h
[6] = test system: Candida albicans; assay: Antimicrobial activity against Candida albicans ATCC 10231 assessed as inhibition of microbial growth incubated for 48 hrs; type: functional; details: ATCC 10231, 48 h
Summary of the method: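 C. albicans grown 48 h on Sabouraud at 20–25°C, suspended to 10⁸ CFU/mL, then diluted to 10⁶ CFU/mL in double-strength Mueller-Hinton broth. Two-fold serial dilutions in water (pH 7.4–7.7) mixed 1:1 with inoculum. Incubation 48 h at 25°C. MIC is the lowest concentration inhibiting growth. Duplicate wells, three independent experiments.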

[7] = test system: Staphylococcus aureus; assay: Microbicidal activity against Staphylococcus aureus ATCC 6538 assessed as inhibition of colony growth incubated for 24 hrs followed by replating and further incubated for 24 hrs; type: functional; details: ATCC 6538, 24 h
[8] = test system: Enterococcus faecalis; assay: Antimicrobial activity against Enterococcus faecalis ATCC 29121 assessed as inhibition of microbial growth incubated for 24 hrs; type: functional; details: ATCC 29121, 24 h; summary of the method: as §1
[9] = test system: Candida albicans; assay: Microbicidal activity against Candida albicans ATCC 10231 assessed as inhibition of colony growth incubated for 48 hrs followed by replating and further incubated for 48 hrs; type: functional; details: ATCC 10231, 48 h
[10] = test system: Escherichia coli; assay: Microbicidal activity against Escherichia coli ATCC 8739 assessed as inhibition of colony growth incubated for 24 hrs followed by replating and further incubated for 24 hrs; type: functional; details: ATCC 8739, 24 h
[11] = Hemolytic activity in human RBC assessed as induction of hemolysis incubated for 1 hr; type: cell-based, Erythrocyte; details: red blood cells (erythrocytes), read-out: HD50
Summary of the method: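 Human RBCs washed in PBS and used at 5% packed cell volume, mixed 1:1 with two-fold serial dilutions in PBS (pH 7.4–7.7). Incubation 1 h at 37°C, then centrifugation at 1500g for 10 min at 5°C. Supernatant absorbance read at 490 nm against PBS (0%) and 1% SDS/Tris (100%) controls. HC50 from three independent experiments, double duplicate.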

[12] = test system: Bacillus subtilis; assay: Antimicrobial activity against Bacillus subtilis ATCC 6633 assessed as inhibition of microbial growth incubated for 24 hrs; type: functional; details: ATCC 6633, 24 h; summary of the method: as §1
[13] = test system: Pseudomonas aeruginosa; assay: Antimicrobial activity against Pseudomonas aeruginosa ATCC 9027 assessed as inhibition of microbial growth incubated for 24 hrs; type: functional; details: ATCC 9027, 24 h; summary of the method: as §1
[14] = test system: Bacillus subtilis; assay: Microbicidal activity against Bacillus subtilis ATCC 6633 assessed as inhibition of colony growth incubated for 24 hrs followed by replating and further incubated for 24 hrs; type: functional; details: ATCC 6633, 24 h

MIC [2] | MIC [3] [µM] | MIC [6] [µM] | MIC [8] [µM] | MIC [12] [µM] | MIC [13] [µM] | SMILES | MIC [1] [mg/L] | MBC [4] [µM] | MBC [5] [µM] | MBC [7] [µM] | MBC [9] [µM] | MBC [10] [µM] | HC50 at 1 h [11] [µM] | MBC [14] [µM]
< 0.05 mg/L |  |  |  |  |  | CO/N=C(\C(=O)N[C@@H]1C(=O)N2C(C(=O)O)=C(COC(C)=O)CS[C@H]12)c1csc(N)n1 [CEFOTAXIME] | 0.8 |  |  |  |  |  |  | 
5.2 µM | 100 | 50 | > 150 | 0.8 | 100 | CC(=O)N[C@@H](CCCCN)c1nc(C)sc1C(=O)N[C@@H](C)c1nc(C)sc1C(=O)N[C@@H](C)c1nc(CCCCN)sc1C(=O)N[C@@H](C)c1nc(C)sc1C(=O)N[C@@H](C)c1nc(CCCCN)sc1C(=O)N[C@@H](CCCCN)c1nc(C)sc1C(=O)N[C@@H](C)c1nc(CCCCN)sc1C(=O)N[C@@H](CCCCN)c1nc(C)sc1C(=O)N[C@@H](C)c1nc(C)sc1C(=O)N[C@@H](C)c1nc(C)sc1C(=O)N[C@@H](C)c1nc(CCCCN)sc1C(=O)N[C@@H](CCCCN)c1nc(C)sc1C(N)=O |  | > 150 | > 100 | > 100 | 62.5 (≈ 158 µg/mL) | 8.3 (≈ 21 µg/mL) | > 100 | 0.8 (≈ 2.03 µg/mL)
23 µM | 3.1 | 25 | 3.1 | 0.5 | > 100 | CC(=O)N[C@@H](CCCNC(=N)N)c1nc(C)sc1C(=O)N[C@@H](C)c1nc(C)sc1C(=O)N[C@@H](C)c1nc(C)sc1C(=O)N[C@@H](CCCNC(=N)N)c1nc(C)sc1C(=O)N[C@@H](C)c1nc(C)sc1C(=O)N[C@@H](C)c1nc(C)sc1C(=O)N[C@@H](CCCNC(=N)N)c1nc(C)sc1C(=O)N[C@@H](C)c1nc(C)sc1C(=O)N[C@@H](C)c1nc(C)sc1C(=O)N[C@@H](CCCNC(=N)N)c1nc(C)sc1C(=O)N[C@@H](C)c1nc(C)sc1C(=O)N[C@@H](C)c1nc(C)sc1C(N)=O |  | 11.5 (≈ 27.8 µg/mL) |  | 8.3 (≈ 20.1 µg/mL) | 50 (≈ 121 µg/mL) | 30 (≈ 72.5 µg/mL) | 46 | 0.5 (≈ 1.21 µg/mL)
0.8 µM | 14.6 | 9.4 | 100 | 0.5 | 54 | CC(=O)N[C@@H](CCCNC(=N)N)c1nc(C)sc1C(=O)N[C@@H](C)c1nc(CCCNC(=N)N)sc1C(=O)N[C@@H](C)c1nc(C)sc1C(=O)N[C@@H](CCCNC(=N)N)c1nc(C)sc1C(=O)N[C@@H](C)c1nc(CCCNC(=N)N)sc1C(=O)N[C@@H](C)c1nc(C)sc1C(=O)N[C@@H](CCCNC(=N)N)c1nc(C)sc1C(=O)N[C@@H](C)c1nc(CCCNC(=N)N)sc1C(=O)N[C@@H](C)c1nc(C)sc1C(N)=O |  | > 100 | 100 (≈ 208 µg/mL) | 16.5 (≈ 34.4 µg/mL) | 12.5 (≈ 26 µg/mL) | 0.8 (≈ 1.67 µg/mL) | > 100 | 0.5 (≈ 1.04 µg/mL)
14.6 µM | 16.7 | 25 | 10.4 | 4.2 | 14.6 | CC(=O)N[C@@H](CCCCN)c1nc(C)sc1C(=O)N[C@@H](CC(C)C)c1nc(CCCCN)sc1C(=O)N[C@@H](C)c1nc(CC(C)C)sc1C(=O)N[C@@H](CCCCN)c1nc(C)sc1C(=O)N[C@@H](CC(C)C)c1nc(CCCCN)sc1C(=O)N[C@@H](C)c1nc(CC(C)C)sc1C(=O)N[C@@H](CCCCN)c1nc(C)sc1C(=O)N[C@@H](CC(C)C)c1nc(CCCCN)sc1C(=O)N[C@@H](C)c1nc(CC(C)C)sc1C(=O)N[C@@H](CCCCN)c1nc(C)sc1C(=O)N[C@@H](CC(C)C)c1nc(CCCCN)sc1C(=O)N[C@@H](C)c1nc(CC(C)C)sc1C(N)=O |  | 12.5 (≈ 35.9 µg/mL) | 19 (≈ 54.6 µg/mL) | 25 (≈ 71.8 µg/mL) | 25 (≈ 71.8 µg/mL) | 16.5 (≈ 47.4 µg/mL) | > 100 | 6.2 (≈ 17.8 µg/mL)
1.6 µM | 26 | 3.7 | > 150 | 0.5 | 3.9 | CC(=O)N[C@@H](CCCCN)c1nc(C)sc1C(=O)N[C@@H](C)c1nc(CCCCN)sc1C(=O)N[C@@H](C)c1nc(C)sc1C(=O)N[C@@H](CCCCN)c1nc(C)sc1C(=O)N[C@@H](C)c1nc(CCCCN)sc1C(=O)N[C@@H](C)c1nc(C)sc1C(=O)N[C@@H](CCCCN)c1nc(C)sc1C(=O)N[C@@H](C)c1nc(CCCCN)sc1C(=O)N[C@@H](C)c1nc(C)sc1C(=O)N[C@@H](CCCCN)c1nc(C)sc1C(=O)N[C@@H](C)c1nc(CCCCN)sc1C(=O)N[C@@H](C)c1nc(C)sc1C(N)=O |  | > 150 | 5.2 (≈ 13.2 µg/mL) | 57 (≈ 144 µg/mL) | 3.7 (≈ 9.38 µg/mL) | 1.6 (≈ 4.06 µg/mL) | > 100 | 0.5 (≈ 1.27 µg/mL)
5.2 µM | > 150 | 10.4 | > 150 | 0.8 | 42 | CC(=O)N[C@@H](CCCCN)c1nc(C)sc1C(=O)N[C@@H](C)c1nc(CCCCN)sc1C(=O)N[C@@H](C)c1nc(C)sc1C(=O)N[C@@H](CCCCN)c1nc(C)sc1C(=O)N[C@@H](C)c1nc(CCCCN)sc1C(=O)N[C@@H](C)c1nc(C)sc1C(=O)N[C@@H](CCCCN)c1nc(C)sc1C(=O)N[C@@H](C)c1nc(CCCCN)sc1C(=O)N[C@@H](C)c1nc(C)sc1C(N)=O |  | > 150 | 83 (≈ 159 µg/mL) | > 150 | 10.4 (≈ 19.9 µg/mL) | 7.3 (≈ 14 µg/mL) | > 100 | 0.8 (≈ 1.53 µg/mL)
> 150 µM | > 150 | > 150 | > 150 | > 150 | > 150 | CC(=O)N[C@@H](CCCCN)c1nc(C)sc1C(=O)N[C@@H](C)c1nc(CCCCN)sc1C(=O)N[C@@H](C)c1nc(C)sc1C(N)=O |  | > 150 | > 150 | > 150 | > 150 | > 150 | > 100 | > 150
> 150 µM | > 150 | 62.5 | > 150 | 30 | > 150 | CC(=O)N[C@@H](CCCCN)c1nc(C)sc1C(=O)N[C@@H](C)c1nc(CCCCN)sc1C(=O)N[C@@H](C)c1nc(C)sc1C(=O)N[C@@H](CCCCN)c1nc(C)sc1C(=O)N[C@@H](C)c1nc(CCCCN)sc1C(=O)N[C@@H](C)c1nc(C)sc1C(N)=O |  | > 150 | > 150 | > 150 | 130 (≈ 169 µg/mL) | > 150 | > 100 | 30 (≈ 38.9 µg/mL)

SMILES | MIC [2] | MIC [3] [µM] | MIC [6] [µM] | MIC [8] [µM] | MIC [12] [µM] | MIC [13] [µM] | MIC [1] [mg/L] | MBC [4] [µM] | MBC [5] [µM] | MBC [7] [µM] | MBC [9] [µM] | MBC [10] [µM] | HC50 at 1 h [11] [µM] | MBC [14] [µM]
CC[C@H](C)[C@H](NC(=O)CN)C(=O)NCC(=O)N[C@@H](C)C(=O)N[C@H](C(=O)N[C@@H](CC(C)C)C(=O)N[C@@H](CCCCN)C(=O)N[C@H](C(=O)N[C@@H](CC(C)C)C(=O)N[C@H](C(=O)N[C@H](C(=O)NCC(=O)N[C@@H](CC(C)C)C(=O)N1CCC[C@H]1C(=O)N[C@@H](C)C(=O)N[C@@H](CC(C)C)C(=O)N[C@H](C(=O)N[C@@H](CO)C(=O)N[C@@H](Cc1c[nH]c2ccccc12)C(=O)N[C@H](C(=O)N[C@@H](CCCCN)C(=O)N[C@@H](CCCNC(=N)N)C(=O)N[C@@H](CCCCN)C(=O)N[C@@H](CCCNC(=N)N)C(=O)N[C@@H](CCC(N)=O)C(=O)N[C@@H](CCC(N)=O)C(N)=O)[C@@H](C)CC)[C@@H](C)CC)[C@@H](C)O)[C@@H](C)O)C(C)C)C(C)C [MELITTIN] |  |  | 1.6 | 1.6 |  |  |  | 1.6 (≈ 4.55 µg/mL) | 3.1 (≈ 8.82 µg/mL) | 1.2 (≈ 3.42 µg/mL) | 1.6 (≈ 4.55 µg/mL) | 4.7 (≈ 13.4 µg/mL) |  | 1.1 (≈ 3.13 µg/mL)
